Data as given in publication PMC9080015 (RSC Advances, 2018).
Values belong to the molecule of their own block, whether it stands above or below them.

Tests used:
MCF-7/1B1 cells = format: cell-based, human
Procedure, shortened: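 MCF-7/1B1 cells were made by incubating parental MCF-7 with 10 nM TCDD for five days, then seeded at about 3000 cells/well in RPMI 1640/10% FBS for 24 h. Screen: 20 μM docetaxel alone or with 10 μM test compound. […] MTT read at 490 nm. Non-linear regression fit; mean ± SD of three independent measurements; Student's t test.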

parental MCF-7 cells = test: MTT anti-proliferation assay in parental MCF-7 cells; format: cell-based; settings: Homo sapiens, MCF7, read-out: IC50 of docetaxel in parental MCF-7 cells
Procedure, shortened: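 Parental MCF-7 cells were grown in RPMI 1640 with 10% FBS at 37 °C and 5% CO2. About 3000 cells/well were seeded and left 24 h, then exposed to six docetaxel concentrations. MTT read-out was absorbance at 490 nm. IC50 came from non-linear regression (log inhibitor vs normalized response, variable slope).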

CYP1A1 [1] = molecular target: T1, CYP1A1 (Homo sapiens, UniProt P04798); test: EROD assay, recombinant human CYP1A1 inhibition; format: biochemical
T1 sequence (P04798 1-512): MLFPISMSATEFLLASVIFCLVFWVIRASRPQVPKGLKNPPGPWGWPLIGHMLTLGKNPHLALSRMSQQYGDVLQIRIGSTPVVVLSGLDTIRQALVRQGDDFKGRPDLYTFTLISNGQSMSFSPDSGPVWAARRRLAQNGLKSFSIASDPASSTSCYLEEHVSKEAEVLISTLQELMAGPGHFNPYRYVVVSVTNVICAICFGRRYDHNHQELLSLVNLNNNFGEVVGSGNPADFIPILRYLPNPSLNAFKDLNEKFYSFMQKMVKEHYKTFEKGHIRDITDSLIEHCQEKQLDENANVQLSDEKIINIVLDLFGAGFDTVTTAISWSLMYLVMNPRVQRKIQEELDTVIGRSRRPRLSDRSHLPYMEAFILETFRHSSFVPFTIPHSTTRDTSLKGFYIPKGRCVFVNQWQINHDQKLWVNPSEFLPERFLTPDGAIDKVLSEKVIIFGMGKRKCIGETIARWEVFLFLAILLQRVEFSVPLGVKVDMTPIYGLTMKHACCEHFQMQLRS
Procedure, shortened: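 Supersomes with P450 reductase. Test compound is taken from 10 mM DMSO stock into Tris–HCl pH 7.4 (final DMSO <1% v/v), at several concentrations. Methanol stop. Resorufin fluorescence read at ex 544/em 590 nm. IC50 from nonlinear regression, log(inhibitor) vs normalized response, variable slope.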

CYP1A2 = settings: read-out: IC50 CYP1A2; recombinant human enzyme; cited from earlier work
CYP1A1 [2] = settings: read-out: IC50 CYP1A1; cited from earlier work
recombinant human CYP1B1 = molecular target: T2, recombinant human CYP1B1 (Homo sapiens, UniProt Q16678); test: EROD assay, recombinant human CYP1B1 inhibition; format: biochemical; settings: selectivity for CYP1B1 over CYP1A1
T2 sequence (Q16678 1-543): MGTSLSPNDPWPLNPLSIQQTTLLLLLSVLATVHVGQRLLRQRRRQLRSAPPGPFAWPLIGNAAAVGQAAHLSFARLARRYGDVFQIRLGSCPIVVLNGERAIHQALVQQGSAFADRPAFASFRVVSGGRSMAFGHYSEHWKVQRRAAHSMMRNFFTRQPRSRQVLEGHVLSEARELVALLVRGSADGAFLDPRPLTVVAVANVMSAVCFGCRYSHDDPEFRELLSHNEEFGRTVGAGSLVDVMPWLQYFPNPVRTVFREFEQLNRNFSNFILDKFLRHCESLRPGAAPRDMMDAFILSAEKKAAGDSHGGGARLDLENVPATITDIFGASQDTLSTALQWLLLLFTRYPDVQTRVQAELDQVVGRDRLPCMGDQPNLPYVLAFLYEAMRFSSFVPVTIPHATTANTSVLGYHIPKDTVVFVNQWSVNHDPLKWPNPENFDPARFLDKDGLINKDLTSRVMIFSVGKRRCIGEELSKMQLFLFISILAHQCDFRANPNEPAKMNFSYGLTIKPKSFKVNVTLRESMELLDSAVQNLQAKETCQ

fold resistance of MCF-7/1B1 cells to docetaxel versus parental MCF-7 cells (MCF-7/1B1 cells): 5 fold
SMILES: CC(=O)O[C@@]12CO[C@@H]1C[C@H](O)[C@@]1(C)C(=O)[C@H](O)C3=C(C)[C@@H](OC(=O)[C@H](O)[C@@H](NC(=O)OC(C)(C)C)c4ccccc4)C[C@@](O)([C@@H](OC(=O)c4ccccc4)[C@H]21)C3(C)C [docetaxel, reference compound]
IC50 (parental MCF-7 cells): 29500 nM

IC50 (CYP1A1 [1]): 62.8 nM
SMILES: O=c1cc(-c2ccccc2)oc2c1ccc1ccccc12 [ANF, α-Naphthoflavone]
IC50 (CYP1A1 [2]): 60 nM

IC50 ratio 1A1/1B1 (recombinant human CYP1B1): 5.5
SMILES: COc1cc2c(=O)cc(-c3cccc(Br)c3)[nH]c2c2c(OC)cccc12 [Compound 5e, 2-(3-Bromophenyl)-6,10-dimethoxybenzo[h]quinolin-4(1H)-one]
antiproliferative activity of the compound alone (MCF-7/1B1 cells; MCF-7/1B1 cells, varying concentrations, no docetaxel): a significant antiproliferative activity was not observed
